Here are results for 1 compound from ChEMBL document CHEMBL1136740, “New active series of growth hormone secretagogues” (J Med Chem, 2003).

The target in series [1] is T1, Growth hormone secretagogue receptor type 1 (Homo sapiens, UniProt Q92847). Put plainly: Binding affinity towards cloned human Growth hormone secretagogue receptor type I in LLC PK-1 cells using [125I][His9]-ghrelin as radioligand. It counts as cell-based.
In series [2] the test system is Rattus norvegicus. Put plainly: Ratio of GH release stimulated by 300 ug/kg of compound to that of GH release stimulated by 300 ug/kg of hexarelin in infant rat (sc injection). The format is functional. In a few lines: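 Male 10-day-old Sprague-Dawley pups, about 25 g, eight per group. Dosed sc at 300 µg/kg, with solvent as DMSO at final 1:300 dilution. Killed by decapitation 15 min later; trunk-blood plasma GH measured by RIA against the NIDDK rat standard, in ng/mL. Response compared with hexarelin at the same dose.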

Series [3] has as its target T1, Growth hormone secretagogue receptor type 1. Put plainly: Binding affinity towards human pituitary Growth hormone secretagogue receptor using [125I][Tyr4]-ghrelin as radioligand.
Series [4] relates to Canis familiaris. Put plainly: Concentration in dogs after oral administration at dose of 1 mg/kg after 180 min. Further details: dose 1 mg/kg, route oral. It counts as ADME, organism-based, Canis lupus familiaris. Particulars: dog, in vivo, 3 h. In a few lines:
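Beagle dogs (4–6, 2–3 years, 11–15 kg, both sexes) dosed 1 mg/kg through an oral-gastric cannula in randomized sequence. Blood drawn from the cephalic vein at −20 min, then at 15–180 min into EDTA tubes. Plasma GH measured by canine GH RIA (sensitivity 0.4 ng/mL). Peak GH and AUC0–180 min by trapezoid method reported as mean ± SEM; sexes pooled.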

A short description of series [5]: Stimulating GH secretion in dogs after oral administration at dose of 1 mg/kg.

T1 sequence (Q92847 whole entry): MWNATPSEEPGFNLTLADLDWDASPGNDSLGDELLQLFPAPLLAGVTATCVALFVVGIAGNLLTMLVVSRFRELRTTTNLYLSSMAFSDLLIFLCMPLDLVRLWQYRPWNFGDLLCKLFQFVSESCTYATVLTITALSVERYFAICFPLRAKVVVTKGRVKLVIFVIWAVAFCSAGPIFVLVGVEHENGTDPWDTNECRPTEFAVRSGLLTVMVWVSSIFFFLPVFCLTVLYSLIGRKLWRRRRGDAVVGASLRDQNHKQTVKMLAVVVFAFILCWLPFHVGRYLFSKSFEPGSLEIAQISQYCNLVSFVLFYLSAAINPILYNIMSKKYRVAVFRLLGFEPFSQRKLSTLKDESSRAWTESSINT

Broadly, the IC50 is the point on the concentration scale where inhibition reaches its midpoint. High values mean lower potency, low ones higher potency. Regarding `CNC(C)(C)C(=O)N[C@H](Cc1c[nH]c2ccccc12)C(=O)N[C@H](Cc1c[nH]c2ccccc12)NC(C)=O`, the IC50 in series [1] turned out to be 58 nM; in series [3], 74 nM. Moreover, in series [2], the Ratio is 1.38. Moreover, in series [4], the “GH AUC 0-180” value is 85.85 µg·min/L. The compound further gave a GH peak in series [5] of 1.1 µg/L.
